Experimental data gathered from unrelated publications.
Lines come from different studies, so protocols differ.
SLCO1B3: Solute carrier organic anion transporter family member 1B3 (SLCO1B3, Homo sapiens, UniProt Q9NPD5)

SMILES	tested on	assay	test system	setting	measurement	value
O=C(O[C@H]1[C@@H]2C=CO[C@@H](O[C@@H]3O[C@H](CO)[C@@H](O)[C@H](O)[C@H]3O)[C@@H]2[C@@]2(CO)O[C@@H]12)c1ccc(O)cc1	SLCO1B3	transporter uptake, substrate	HEK293	5 min	Km	502 µM
COc1cc(C(=O)NC2CCN(C)CC2)c(F)cc1Nc1ncc(C(F)(F)F)c(Oc2cccc3c2C(=O)N(C)C3)n1	–	–	human, plasma	oral, 200 mg, multiple doses, once daily, patients	CL/F	160 mL/min
CN(CCC(=O)O)C(=O)c1ccc2c(c1)CC[C@@H]1[C@@H]2CC[C@]2(C)C(c3cncc(F)c3)=CC[C@@H]12	SLCO1B3	transporter uptake, inhibitor	–	–	IC50	41 µM
CN(C(=O)n1cnc(-c2ccc[n+]([O-])c2)c1)C1CCCCC1	SLCO1B3	transporter uptake, inhibitor	HEK293	1 µg/mL	inhibition	11%
COc1ccnc(-c2nc3ccccn3c2N(C)c2ccc(F)cc2)c1	–	metabolic stability	rat, hepatocytes	–	hepatocyte CLint	> 300 µL/min/10⁶ cells
C[C@H]1C[C@H]2[C@@H]3CCC4=CC(=O)C=C[C@]4(C)[C@@]3(Cl)[C@@H](O)C[C@]2(C)[C@@]1(O)C(=O)CO	SLCO1B3	transporter uptake, inhibitor	–	–	IC50	1.4 µM
Fc1ccc(Nc2c(Cn3cccn3)nc3ccccn23)cc1	–	metabolic stability	rat, hepatocytes	–	hepatocyte CLint	51 µL/min/10⁶ cells
c1cnc2ccc(Nc3nc(NC4CC4)c4nc[nH]c4n3)cc2c1	–	–	human, plasma	oral, 50 mg/m², patients	CL/F	3180 mL/min
CN(c1ccc(F)cc1)c1c(-c2cccc(F)n2)nc2ccccn12	–	metabolic stability	rat, hepatocytes	–	hepatocyte CLint	> 300 µL/min/10⁶ cells
Cc1ccc(C(=O)N(CCCN)[C@@H](c2oc3cc(Cl)ccc3c(=O)c2Cc2ccccc2)C(C)C)cc1	–	–	human, plasma	intravenous, 4 mg/m², single dose, patients, infusion	clearance	24.8 mL/min
Oc1ccc(-c2nc(N3CCC(c4ccccn4)C3)c3ccccc3n2)cc1 (centres unmarked)	–	metabolic stability	human, liver microsomes	–	microsomal CLint	99 µL/min/mg
